From ChEMBL document CHEMBL1938288, “Discovery, synthesis, and pharmacological evaluation of spiropiperidine hydroxamic acid based derivatives as structurally novel histone deacetylase (HDAC) inhibitors” (J Med Chem, 2011) come the findings set out here.

For data set [1], the target named is T1, Protein deacetylase HDAC6 (Homo sapiens, UniProt Q9UBN7).
T1 sequence (Q9UBN7 whole entry): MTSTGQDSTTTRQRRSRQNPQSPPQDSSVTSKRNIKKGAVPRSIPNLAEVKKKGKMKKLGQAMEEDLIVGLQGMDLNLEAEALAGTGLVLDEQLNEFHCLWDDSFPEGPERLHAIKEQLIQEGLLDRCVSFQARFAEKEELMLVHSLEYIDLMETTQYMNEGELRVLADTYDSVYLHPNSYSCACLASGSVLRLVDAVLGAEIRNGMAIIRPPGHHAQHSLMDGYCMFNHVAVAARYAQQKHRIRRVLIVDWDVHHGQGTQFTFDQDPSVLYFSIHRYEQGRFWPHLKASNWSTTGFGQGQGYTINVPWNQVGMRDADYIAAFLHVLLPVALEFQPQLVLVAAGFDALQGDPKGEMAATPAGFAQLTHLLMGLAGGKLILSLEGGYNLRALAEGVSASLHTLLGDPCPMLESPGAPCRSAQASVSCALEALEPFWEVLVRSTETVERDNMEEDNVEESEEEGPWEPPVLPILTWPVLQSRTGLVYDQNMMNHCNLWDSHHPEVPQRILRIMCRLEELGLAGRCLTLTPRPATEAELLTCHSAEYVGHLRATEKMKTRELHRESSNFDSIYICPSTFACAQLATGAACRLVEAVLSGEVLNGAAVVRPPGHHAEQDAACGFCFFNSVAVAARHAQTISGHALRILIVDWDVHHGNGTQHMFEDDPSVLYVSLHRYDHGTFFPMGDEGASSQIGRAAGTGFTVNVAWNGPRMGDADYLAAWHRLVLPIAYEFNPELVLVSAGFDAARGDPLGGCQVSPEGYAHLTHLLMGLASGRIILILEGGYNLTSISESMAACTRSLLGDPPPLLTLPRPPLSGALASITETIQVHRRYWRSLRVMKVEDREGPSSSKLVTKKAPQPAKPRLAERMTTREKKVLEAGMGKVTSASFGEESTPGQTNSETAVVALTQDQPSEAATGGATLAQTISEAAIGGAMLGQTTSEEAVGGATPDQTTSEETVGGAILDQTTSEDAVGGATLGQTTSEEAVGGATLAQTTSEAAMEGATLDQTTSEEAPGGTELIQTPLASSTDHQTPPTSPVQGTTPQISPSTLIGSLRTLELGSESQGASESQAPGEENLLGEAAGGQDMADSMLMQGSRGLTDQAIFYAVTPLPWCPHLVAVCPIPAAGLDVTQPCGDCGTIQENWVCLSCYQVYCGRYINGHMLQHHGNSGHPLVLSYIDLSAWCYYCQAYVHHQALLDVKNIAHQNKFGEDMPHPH
The experiment in a line: Inhibition of HDAC6 using carboxyfluorescein-labeled peptide as substrate after 17 hrs by fluorescence assay. In a few lines:
(§1)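 Purified HDAC isoforms incubated with compound and 1 μM carboxyfluorescein-labelled peptide for 17 h at 25 °C. Reaction stopped with HEPES/0.08% SDS. Substrate and product separated electrophoretically and read by fluorescence. Run in duplicate. IC50 from 12-point curves by nonlinear regression.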

In another data set the test system is Mus musculus. Put plainly: Increase of histone H4 cetylation in human HCT116 cells xenografted in CD1 mouse at 35 to 150 mg/kg, po administered for 5 days/week for 17 days by immunohistochemistry. Particulars: HCT-116. Type of data set: functional, organism-based. An outline of the steps:
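Xenograft tumours from the oral efficacy study were collected 2 h after the last dose. They were formalin-fixed, paraffin-embedded, unmasked in TEG buffer pH 9, treated 5 min with 3% H2O2, and incubated overnight at 4 °C with anti-acetyl-histone H4. Staining was developed by HRP detection with hematoxylin counterstain. Positive cells and signal intensity were compared with vehicle.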

The target in data set [2] is Histone deacetylase (Homo sapiens) (UniProt Q13547+O15379+Q9UBN7+Q92769+Q9UQL6+Q8WUI4+Q9BY41+Q96DB2+P56524+Q9UKV0+Q969S8). Conditions: HCT-116, 100 uM.
Data set [3] has as its system HCT-116. The experiment in a line: Cell cycle arrest in human HCT116 cells assessed as accumulation at subG1 phase after 24 hrs by flow cytometry. It counts as functional, cell-based. An outline of the steps:
(§2)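 HCT-116 cells treated for 24 h at several concentrations. Harvested, fixed in 70% ethanol at -20 °C, RNase treated (1 mg/mL), stained with propidium iodide. DNA content measured by flow cytometry to give phase distribution, including the subG1 population.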
For orientation: Flow cytometry measures light scatter and fluorescence of single cells or particles in a stream.

The test system of data set [4] is HCT-116. Put plainly: Cell cycle arrest in human HCT116 cells assessed as accumulation at G0/G1 phase at 1 to 3 uM after 24 hrs by flow cytometry. It counts as functional, cell-based. Conditions: in the assay text read “G2/M phase” for “G0/G1 phase”. In a few lines:
as §2

A short description of data set [5]: Volume of distribution at steady state in CD1 mouse at 5 mg/kg, iv and 15 mg/kg, po. It counts as ADME, organism-based. Conditions: in vivo, read-out: Vdss. An outline of the steps: (§3)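 Single dose to male CD-1 mice, either iv at 5 mg/kg or oral at 15 mg/kg. Plasma pharmacokinetic parameters were calculated from these dosings.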
Data set [6] relates to HCT-116. Put plainly: Antiproliferative activity against human HCT116 cells after 72 hrs by CellTiter-Glo luminescent cell viability assay. It counts as functional, cell-based. Particulars: HCT-116, 72 h. In a few lines: (§4)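 Cells in exponential growth exposed to a range of inhibitor concentrations for 72 h. CellTiter-Glo reagent added, mixed 2 min to lyse cells, luminescence read 10 min later. IC50 derived from the concentration–response. Replicates n ≥ 2, mean shown.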
A general note: In ATP-based viability assays light output follows the ATP content of the culture.

The target in a further data set is Histone deacetylase. Put plainly: Inhibition of human HDAC in HeLa cell nuclear extracts using KI-104 Fluor de Lys as substrate by fluorescence assay. It counts as protein assay. In a few lines:
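HDAC activity from partially purified HeLa nuclear extracts, using a fluorogenic acetylated histone peptide (Fluor de Lys) as substrate. Replicates n ≥ 2, mean values reported.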

Data set [7] can be described thus: Cmax in CD1 mouse at 15 mg/kg, po. Conditions: in vivo. It counts as ADME, organism-based. Further details: dose 15 mg/kg, route oral. In a few lines:
as §3

A further data set deals with Histone deacetylase 3 (Homo sapiens, UniProt O15379). The experiment in a line: Inhibition of HDAC3 using carboxyfluorescein-labeled peptide as substrate after 17 hrs by fluorescence assay. An outline of the steps:
as §1

The nature of data set [8]: Plasma clearance in CD1 mouse at 5 mg/kg, iv and 15 mg/kg, po. It counts as ADME, organism-based. In a few lines:
as §3

In a further data set the test system is A549. Put plainly: Antiproliferative activity against human A549 cells after 72 hrs by CellTiter-Glo luminescent cell viability assay. Type of data set: functional, cell-based. Conditions: A549, 72 h. An outline of the steps: as §4

In general, IC50 refers to the concentration that gives 50% inhibition. Low readings indicate inhibition by little substance, high ones a need for much substance. The Cmax is the maximum level reached in the sampled fluid or tissue.

Activity calls are given as the source filed them. The rule behind the calls is not given here.

Sequence of Histone deacetylase 3 (O15379 whole entry): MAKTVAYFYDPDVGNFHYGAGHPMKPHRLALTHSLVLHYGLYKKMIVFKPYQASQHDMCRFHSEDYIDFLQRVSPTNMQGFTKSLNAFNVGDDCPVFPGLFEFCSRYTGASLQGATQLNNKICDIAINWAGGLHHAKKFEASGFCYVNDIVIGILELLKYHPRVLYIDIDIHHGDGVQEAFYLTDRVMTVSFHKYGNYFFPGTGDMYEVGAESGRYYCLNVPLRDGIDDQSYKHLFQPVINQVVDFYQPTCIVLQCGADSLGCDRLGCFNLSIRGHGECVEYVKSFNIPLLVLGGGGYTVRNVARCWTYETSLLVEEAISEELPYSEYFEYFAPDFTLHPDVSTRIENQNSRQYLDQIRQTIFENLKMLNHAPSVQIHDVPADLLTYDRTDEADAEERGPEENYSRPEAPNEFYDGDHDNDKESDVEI

Regarding `O=C(/C=C/c1ccc2c(c1)C(=O)CC1(CCN(Cc3ccccc3)CC1)O2)NO`, the IC50 in data set [1] stood at 25.7 nM; in the data set on HCT-116 [6], 477 nM; on Histone deacetylase, 121 nM; against Histone deacetylase 3, 9.4 nM; in the data set on A549, 773 nM. Besides, the outcome in the data set on Mus musculus and with HCT-116 [4] was Active. For the same compound, the inhibition result in data set [2] was “Active”. Moreover, the Activity entry in the data set on HCT-116 [3] was “Dose-dependent effect”. Besides, the Vd in data set [5] stood at 8.9 L/kg. For the same compound, the concentration in data set [7] peaked (Cmax) at 823 nM. Moreover, the clearance in [8] is 98 mL/min/kg.
